This data set in a line: Toxicity liver stage against HepG2, at 10uM. The data set is classed as cell-based. On the set-up: test concentration 10 uM, cell line HepG2-A16-CD81EGFP. To be noted: human, HepG2-A16-CD81EGFP cells; read-out: INHIBITION
In short, it runs like this: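 Uninfected HepG2-A16-CD81EGFP cells, 3 × 10^3 per well, 1536-well, plated on prespotted compound at 10 μM final, parasite-free screening media added to match infected plates; puromycin 10 μM positive, DMSO 0.5% negative; run in parallel with 48 h PbLuc assay at 37 °C, 5% CO2; viability by CellTiter-Glo luminescence, normalized to controls.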
For the compound `CC(=O)N[C@H](C)c1c(-c2ccc(Cl)cc2)noc1C(=O)O`, the cytotoxicity at 10 µM stood at 3.29%. On to `NC(=O)CN1C(=O)CO[C@H]2CN(Cc3ccc(C(F)(F)F)cc3)C[C@H]21`, for which the cytotoxicity at 10 µM turned out to be 0.523%. As to `O=C(Nc1ccccc1)[C@H]1CN2CCC1C[C@@H]2Cn1cc(CO)nn1` (stereo partly drawn), the cytotoxicity at 10 µM was -2.42%. As for `CC(=O)N1N=C(c2ccccc2)OC1C(=O)NCCOc1ccccc1` (stereo not drawn), the figure is -2.86%; as for `CNC(=O)c1cc(-c2ccccc2OC)[nH]n1`, -2.77%.

Take `COc1cccc(NC(=O)Cn2c(=O)nc(N)c3cc(C)sc32)c1`: the cytotoxicity at 10 µM was -8.72%. As for `CCN(C)C1COC2(CCN(C(=O)c3ccc4[nH]ccc4c3)CC2)C1` (stereo not drawn), the figure is -5.96%; as for `CCN1C(=O)C(c2ccccc2)CC12CCN(c1ncccn1)CC2` (stereo not drawn), 1.11%. As for `COCCC(=O)N1Cc2[nH]nc(COc3cccnc3)c2C1`, the figure is -2.97%. For `Cc1cncc(C(=O)NCC2COCc3c(C)nnn3C2)c1` (stereo not drawn), the cytotoxicity at 10 µM was -2.03%.

For `CC(C)(C)n1ncc2c1NC(=O)CC2c1ccc(C(=O)O)cc1` (stereo not drawn), the cytotoxicity at 10 µM was found to be 2.08%. As for `CC1CCN(C(=O)Cn2nc(Br)nc2Br)CC1`, the figure is -1.8%; as for `COC(=O)CCc1c(C)nn(-c2nc(C)cc(=O)[nH]2)c1C`, 9.22%. Regarding `COc1cccc(S(=O)(=O)NC2CNC(=O)C2)c1` (stereo not drawn), the cytotoxicity at 10 µM was -21.7%.

As for `O=c1ccc(-c2cccs2)nn1CN1CCN(Cc2ccccc2)CC1`, the cytotoxicity at 10 µM was -3.73%. To `Cc1nc(C)c(C(=O)N2CCc3nnc(C4CCCCN4C)n3CC2)s1` (stereo not drawn) belongs 0.642%.

On to `O=S(=O)(c1ccccc1)N1CCOC(Cn2ccnc2)C1` (stereo not drawn), for which the cytotoxicity at 10 µM amounted to 7.77%. Take `CC(C)n1nnc(CC(=O)NCC2(c3ccccc3F)CCCC2)n1`: the cytotoxicity at 10 µM is -0.325%. To `COc1ccc2c(c1)NC(C1CCN(C(=O)C(C)C)CC1)NS2(=O)=O` (stereo not drawn) belongs -4.66%. For `NCc1cccc(-c2cccnc2C(=O)NCCCN2CCOCC2)c1`, the cytotoxicity at 10 µM is -8.77%. Take `c1cc(-c2cnc(NC3CC3)nc2[C@H]2CCCO2)ccn1`: the cytotoxicity at 10 µM is 9.83%. With `O=C(Cn1cccc2cc(-c3ccc(F)cc3)nc1-2)N1CCC(O)CC1`, the cytotoxicity at 10 µM was -7.74%. For `NC(=O)CCOc1ccc(NC(=O)c2ccccc2OC(F)F)cc1`, the cytotoxicity at 10 µM was 9.62%. As for `CCC(C)C(=O)NCc1ccn(-c2ccc(F)cc2)n1` (stereo not drawn), the figure is -2.42%. For `CCC(=O)N(C)Cc1cccc(OC(C)C)c1`, the cytotoxicity at 10 µM came to 12.8%. Take `CC(Cn1cncn1)NC(=O)N1CC2(CCCC2)c2ccccc21` (stereo not drawn): the cytotoxicity at 10 µM stood at 5.65%. In the case of `Cc1nc2ccccc2nc1CN1CCc2c(nc(C3CC3)n2C)C1`, the cytotoxicity at 10 µM came to 7.97%. Regarding `CC(C)CNC(=O)COc1cccc[n+]1[O-]`, the cytotoxicity at 10 µM is -8.35%. For the compound `CCN(CCO)C(=O)Nc1ccc(OCCOC)nc1`, the cytotoxicity at 10 µM was -5.71%.

Consider `COc1ccccc1CNC(Cn1cncn1)c1ccccc1` (stereo not drawn), for which the cytotoxicity at 10 µM is -6.1%. To `Cc1ccoc1C(=O)N1CCOC2(CCCC2)C1` belongs -4.55%; to `CN(C)C(=O)CCS(=O)(=O)Cc1ccn(-c2cccc(F)c2)n1`, -5.71%; to `CCCNC(=O)CN1CCC(NCc2c(C)nn(C)c2OC)CC1`, -5.32%. To `N#Cc1cn(CCCN2CCc3ccccc32)c(=O)[nH]c1=O` belongs 6.48%; to `CC(C)OCCC(=O)N1CCN(CC(O)c2ccccc2)CC1` (stereo not drawn), -8.09%; to `c1ccc(C(c2ccccc2)N2CCN(CCn3cncn3)CC2)cc1`, -7.72%. `Cc1cnn(C2CN(CC(=O)NCC3(c4ccccc4)CCC3)C2)c1`: the cytotoxicity at 10 µM was -4.2%. To `Cc1nn(C)c(N(C)C)c1CNC(C)c1cccnc1` (stereo not drawn) belongs -2.8%; to `COc1ccnc(N2CCN(C(=O)c3csc(C)n3)CC2)n1`, 0.313%. As for `COc1ccc(OCCNc2cccc(C(=O)N3CCOCC3)c2)cc1`, the figure is 7.08%.

Consider `Cc1nnc(NC(=O)CN2CCCC2c2noc(C3CC3)n2)s1` (stereo not drawn), for which the cytotoxicity at 10 µM is 5.22%.

Turning to `CN(C)C(=O)C(C)(C)c1ccc2c(c1)OCCO2`, the cytotoxicity at 10 µM was -1.52%.

For `Cc1nc(CN2CCCN(C(=O)c3ccn(C)c(=O)c3)CC2)cs1`, the cytotoxicity at 10 µM is -12.7%. Take `O=C(CCc1nc(C2CC2)no1)c1ccccc1`: the cytotoxicity at 10 µM is -6.43%.

Regarding `N#Cc1ccc(CN2CCNC(=O)C2c2cccs2)cc1` (stereo not drawn), the cytotoxicity at 10 µM is -2.89%. For the compound `CC(=O)N1CCN(C(C)c2ccc(Br)cc2)CC1` (stereo not drawn), the cytotoxicity at 10 µM is -5.63%.

As to `CCN(Cc1ccoc1)C(=O)C1CCN(C(=O)OC(C)(C)C)C1` (stereo not drawn), the cytotoxicity at 10 µM was -15.5%.

Turning to `O=S(=O)(Cc1ccccc1)NCc1nnc2n1CCC2`, the cytotoxicity at 10 µM was found to be 16.2%. To `CC(Cn1cccn1)NC(=O)NCCCN1CCc2ccccc2C1` (stereo not drawn) belongs -3.08%; to `COc1ccc(CNCCn2c(C)nc3ccccc32)cc1O`, -3.51%. As for `COCC(NC(=O)NCc1cccc(Cl)c1)c1ccco1` (stereo not drawn), the figure is 6.4%; as for `CCN1CC(C(=O)NC(C)(C)CC(C)(C)C)CC1=O` (stereo not drawn), -4.72%. For `CN(C)CCCNC(=O)c1cc(Br)c2c(c1)OCCO2`, the cytotoxicity at 10 µM was 13.3%. As for `CSCc1nc(C(C)(C)NC(=O)OC(C)(C)C)no1`, the cytotoxicity at 10 µM was -8.44%.

On to `Cc1cn(CC(=O)NC2CCN(S(C)(=O)=O)CC2)c2ccccc12`, for which the cytotoxicity at 10 µM worked out at 1.44%. To `Cc1cccc(N2CCN(CCNC(=O)c3ccnn3C)CC2)c1` belongs 10.4%; to `O=C(CCn1ccccc1=O)N1CCCC(COc2ccc(F)cc2)C1` (stereo not drawn), -4.19%; to `CCC[C@H]1CN(c2cncc(C(=O)N3CCCCC3)n2)C[C@@H]1N(C)C`, -11.2%. Consider `CC(=O)NCC(=O)N1CCCC2(CCC(=O)N(CCc3c[nH]cn3)C2)C1` (stereo not drawn), for which the cytotoxicity at 10 µM worked out at 2.77%.

For the compound `CCCN(Cc1nc(-c2ccc(F)c(OC)c2)oc1C)CC1CCCO1` (stereo not drawn), the cytotoxicity at 10 µM was -1.03%. Turning to `O=C1NC(C(=O)NCc2cccnc2Oc2ccccc2F)CO1` (stereo not drawn), the cytotoxicity at 10 µM is 8.99%. With `O=C(c1ccccn1)N1CCc2c(nc(-c3ccncc3)[nH]c2=O)C1`, the cytotoxicity at 10 µM amounted to 2.99%. To `CC(C)CNS(=O)(=O)c1ccc(C(=O)N(C)CCc2cn[nH]c2)cc1` belongs 4.48%.

`COCCC(=O)N1CCCC2(CCC(=O)N(CCc3c[nH]cn3)C2)C1` (stereo not drawn): the cytotoxicity at 10 µM is -3.76%. For the compound `Cc1ccccc1CN1CCNC(=O)C1CC(=O)NCC1CCCCC1` (stereo not drawn), the cytotoxicity at 10 µM is -8.77%.

On to `CCn1cc(CNC2CCN(c3cccc(C)c3C)CC2)cn1`, for which the cytotoxicity at 10 µM was -9.99%. To `COc1cccc(CCn2ccnc2-c2cn(C3CCNCC3)nn2)c1` belongs -7.23%; to `COCCN(C/C=C/c1ccccc1)Cc1nccs1`, 42.8%. Take `Cc1n[nH]c(C)c1CCN(C)C(=O)C(c1cccnc1)N1CCOCC1` (stereo not drawn): the cytotoxicity at 10 µM is -0.593%. For `Cc1cc2c(cc1C(=O)N1CCC3(CC(=O)NC3=O)C1)OCCO2` (stereo not drawn), the cytotoxicity at 10 µM is 7.15%. With `Cn1ncc2c(NCCC34CCCN3CCC4)nc(C3CCCC3)nc21`, the cytotoxicity at 10 µM was -12.9%. With `O=C(Nc1cc(F)ccc1OCC1CCCO1)NC1CC1` (stereo not drawn), the cytotoxicity at 10 µM worked out at 0.043%. To `Cc1nn(C)c(Cl)c1C1CCCN1Cc1nc(-c2ccco2)no1` (stereo not drawn) belongs -11.8%.

Turning to `CC(C)c1nc(C2CCCN2CCS(=O)(=O)c2ccccc2)no1` (stereo not drawn), the cytotoxicity at 10 µM is -5.28%. To `COc1ccc(CNC(=O)CCSCc2csc(C)n2)cn1` belongs -21.4%; to `OC(CN1CCC(c2ccn[nH]2)CC1)c1ccc(F)cc1` (stereo not drawn), -28.9%.

As for `Cc1nc(CN2CCC(c3ccnn3CCO)CC2)oc1C`, the cytotoxicity at 10 µM was -15.9%.

With `CC(O)CN1CCN(C(=O)c2ccn(-c3ccccc3Cl)n2)CC1` (stereo not drawn), the cytotoxicity at 10 µM is -11.6%. As for `c1ncn(CC2CCCN(Cc3csc(-c4ccsc4)n3)C2)n1` (stereo not drawn), the figure is -9.86%. Turning to `Cc1noc(C)c1CN1CCCC(c2noc(C3CC3)n2)C1` (stereo not drawn), the cytotoxicity at 10 µM was -12.8%.

As for `CC(NC(=O)CCCOc1ccc(F)cc1)c1nnc2n1CCC2` (stereo not drawn), the cytotoxicity at 10 µM was -16.1%. For `Cc1noc(C(C)C)c1C(=O)NCCCN1CCC(C)CC1`, the cytotoxicity at 10 µM was -15.9%. Regarding `Cc1cnn(CC2CCCN2CC(=O)Nc2nccs2)c1` (stereo not drawn), the cytotoxicity at 10 µM was -4.34%. Regarding `Cc1ccc(S(C)(=O)=O)cc1C(=O)N1CCCC(n2cncn2)C1` (stereo not drawn), the cytotoxicity at 10 µM is -8.21%. For `Cc1nc(C)n(CC2CCCN2Cc2cn(-c3ccccc3)nn2)n1` (stereo not drawn), the cytotoxicity at 10 µM came out at 3.87%.

On to `CCN(CC)C1CCN(C(=O)NCc2nncn2CC)CC1`, for which the cytotoxicity at 10 µM was 2.72%. To `Cc1c(CN2CCc3nc4sccc4c(=O)n3CC2)cnn1C` belongs -2.75%; to `CCN1CCC2(CCN(c3ncccn3)CC2)C1=O`, 1.26%; to `O=C(O)c1cc2c(nc1N1CCOCC1)CCN(C1CCOC1)CC2` (stereo not drawn), 6.68%.

Turning to `COc1ncccc1CN1CCc2[nH]nc(C(=O)N3CCCC3C)c2C1` (stereo not drawn), the cytotoxicity at 10 µM is -4.4%. As for `CN(C)c1ncnc2c1CCN(Cc1nccs1)CC2`, the figure is 6.1%; as for `CCN(C)c1ncnc2c1CCN(C(=O)COC)CC2`, 1.75%. For `O=C(c1ccc(F)cc1)N1CC[C@H]2[C@H]1CCN2CC1CC1`, the cytotoxicity at 10 µM was -1.92%. To `O=S(=O)(c1cccc(F)c1)N1CC[C@H]2[C@H]1CCN2c1ncccn1` belongs -4.35%; to `O=C(C1CC1)N1CC2(CCNCC2)c2cc(F)ccc21`, 0.317%. Take `COCC(=O)N1CCCC2(CCN(CCN3CCCC3)CC2)C1`: the cytotoxicity at 10 µM was 4.71%.

As for `CC(C)N1CCC2(CC1)CC(NS(C)(=O)=O)c1ccccc1O2` (stereo not drawn), the cytotoxicity at 10 µM is 7.16%. `CC(=O)N1CCC2(CCN(Cc3cccc(F)c3)CC2)CC1`: the cytotoxicity at 10 µM is -5.46%.

The values are drawn from ChEMBL document CHEMBL4513216, “Probing the Open Global Health Chemical Diversity Library for Multistage-Active Starting Points for Next-Generation Antimalarials” (ACS Infect Dis, 2020).
